Measurements published in ChEMBL document CHEMBL3603837, “Indole Glucocorticoid Receptor Antagonists Active in a Model of Dyslipidemia Act via a Unique Association with an Agonist Binding Site” (J Med Chem, 2015).
Active and inactive are the calls of the source. The rule behind the calls is not given here.

Experiments:
[1] = target: T1, Glucocorticoid receptor (Homo sapiens) (UniProt P04150); experiment: Displacement of [3H]-dexamethasone from human glucocorticoid receptor expressed in HEK293 cells at 10 uM by scintillation counting based radioligand competition binding assay; assay type: cell-based
T1 sequence (whole entry): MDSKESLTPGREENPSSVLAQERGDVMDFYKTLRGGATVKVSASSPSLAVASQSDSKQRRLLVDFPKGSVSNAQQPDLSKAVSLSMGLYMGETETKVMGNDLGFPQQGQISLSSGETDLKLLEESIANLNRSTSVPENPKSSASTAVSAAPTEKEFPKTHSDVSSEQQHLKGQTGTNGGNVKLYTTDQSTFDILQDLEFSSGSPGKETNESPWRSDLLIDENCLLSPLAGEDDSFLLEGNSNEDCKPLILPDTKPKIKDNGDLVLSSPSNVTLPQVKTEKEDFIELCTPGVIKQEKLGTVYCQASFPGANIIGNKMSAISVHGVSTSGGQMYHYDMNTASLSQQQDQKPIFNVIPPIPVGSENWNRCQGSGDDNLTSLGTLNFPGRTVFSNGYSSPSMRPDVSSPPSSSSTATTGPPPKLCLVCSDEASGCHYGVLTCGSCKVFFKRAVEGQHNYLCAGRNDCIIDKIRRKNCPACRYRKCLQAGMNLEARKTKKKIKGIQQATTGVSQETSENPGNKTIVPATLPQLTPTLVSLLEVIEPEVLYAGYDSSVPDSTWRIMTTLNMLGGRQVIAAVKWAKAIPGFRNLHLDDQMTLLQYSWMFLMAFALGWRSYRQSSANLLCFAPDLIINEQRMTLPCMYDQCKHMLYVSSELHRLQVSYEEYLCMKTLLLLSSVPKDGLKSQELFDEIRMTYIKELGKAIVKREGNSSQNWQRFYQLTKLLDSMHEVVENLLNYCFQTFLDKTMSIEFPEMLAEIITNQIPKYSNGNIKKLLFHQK
How it was run: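 Competition binding with 0.3 nM [3H]-dexamethasone and 20 μg 293-GR lysate per well; nonspecific binding defined with 0.5 μM dexamethasone. Incubated overnight at 4 °C, free ligand removed with charcoal–dextran, then scintillation counting. Percent inhibition at 10 μM was calculated.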

[2] = Half life in rat at 3 mg/kg, po; assay type: ADME, organism-based; conditions: in vivo
Syrian golden hamster [3] = experiment: Reduction in LDL level in high fat and high cholesterol diet fed Syrian golden hamster at 30 mg/kg, po qd for 14 days; assay type: functional; conditions: Mesocricetus auratus, 336 h
How it was run: (§1)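 Groups of Syrian golden hamsters (n = 6) kept on a high fat, high cholesterol diet for 14 days, dosed orally at 30 mg/kg once daily. Plasma HDL and LDL compared against untreated HFHC controls; mean with standard errors.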

[4] = Volume of distribution at steady state in rat at 1 mg/kg, iv; assay type: ADME, organism-based; conditions: in vivo, read-out: Vdss
[5] = Cmax in rat at 3 mg/kg, po; assay type: ADME, organism-based; design: dose 3 mg/kg, route oral; conditions: in vivo
[6] = Tmax in rat at 3 mg/kg, po; assay type: ADME, organism-based; conditions: in vivo
Rattus norvegicus [7] = experiment: Toxicity in Wistar rat model of atypical antipsychotic quetiapine-induced weight gain assessed as effect on food intake at 10 mg/kg, po for 14 days; assay type: organism-based; conditions: in vivo, 336 h
How it was run: (§2)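 Prophylactic protocol in lean female Wistar rats (n = 9−10 per group). A dose response of test compound was given orally together with quetiapine at a fixed 10 mg/kg, concurrently for 14 days.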

[8] = AUC in rat at 1 mg/kg, iv; assay type: ADME, organism-based; conditions: in vivo
Syrian golden hamster [9] = experiment: Increase in HDL level in high fat and high cholesterol diet fed Syrian golden hamster at 30 mg/kg, po qd for 14 days; assay type: functional, Mesocricetus auratus; how it was run: as §1
[10] = Half life in rat at 1 mg/kg, iv; assay type: ADME, organism-based; conditions: in vivo
Rattus norvegicus [11] = experiment: Prevention of atypical antipsychotic quetiapine associated weight gain in Wistar rat at 10 mg/kg, po for 14 days; assay type: functional, organism-based; how it was run: as §2
[12] = AUC in rat at 3 mg/kg, po; assay type: ADME, organism-based; conditions: in vivo
[13] = Oral bioavailability in rat at 3 mg/kg; assay type: ADME, organism-based; conditions: in vivo

Activity [1] | half-life [2] [h] | Vd [4] [L/kg] | Cmax [5] [ng/mL] | Tmax [6] [h] | AUC [8] [ng·h/mL] | half-life [10] [h] | AUC [12] [ng·h/mL] | bioavailability [13] [%] | SMILES | inhibition in vivo at 30 mg/kg (Syrian golden hamster [3]) [%] | Activity (Rattus norvegicus [7]) | Activity (Syrian golden hamster [9]) [%] | inhibition (Rattus norvegicus [11])
inactive | – | – | – | – | – | – | – | – | COc1cc(F)ccc1-c1c(CN(C)Cc2ccccc2)[nH]c2c(N)cc(F)cc12 | – | – | – | –
– | 3.31 | 13.8 | 63.3 | 4 | 315 | 3.96 | 488 | 51.9 | COc1cc(F)ccc1-c1c(CN(C)Cc2ccccc2)[nH]c2c(NS(C)(=O)=O)cc(C(C)C)cc12 | 74 | Non-toxic | 73 | Active
